For test [1], the system named is Staphylococcus aureus. Put plainly: Antimicrobial activity against Staphylococcus aureus ATCC 6538 after 6 hrs. The test is classed as functional. The following applies: ATCC 6538, 6 h. The essentials: (§1)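 Broth microdilution MIC. Compounds were dissolved in acetone at a 5 mg/mL starting concentration, added to wells containing sterile water, then serially doubled down. Inoculum was 1 × 10⁶ CFU/mL, incubated 37 °C for 24 h. Then 0.2 mg/mL p-iodonitrotetrazolium violet was added and colour read after 6 h. MIC was the lowest concentration without growth. Acetone and ciprofloxacin (starting 0.01 mg/mL) served as controls. At least triplicate, on consecutive days.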

Test [2] has as its system Bacillus cereus. Kind of test: Antimicrobial activity against Bacillus cereus ATCC 11778 after 6 hrs. The test is classed as functional. The following applies: ATCC 11778, 6 h. The essentials: as §1
For test [3], the system named is Escherichia coli. Put plainly: Antimicrobial activity against Escherichia coli ATCC 8739 after 6 hrs. It is filed as functional. The following applies: ATCC 8739, 6 h. Summed up:
as §1

Test [4] concerns Klebsiella pneumoniae. Kind of test: Antimicrobial activity against Klebsiella pneumoniae ATCC 13831 after 6 hrs. The test is classed as functional. The following applies: ATCC 13831, 6 h. Summed up: as §1
Test [5] relates to Candida albicans. Put plainly: Antimicrobial activity against Candida albicans ATCC 10231 after 24 hrs. It is filed as functional. The note with it: ATCC 10231, 24 h. Summed up:
(§2)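 Yeast MIC by serial doubling dilution. Compounds were dissolved in acetone at a 5 mg/mL starting concentration into sterile-water wells. Inoculum was 1 × 10⁶ CFU/mL at 37 °C for 24 h plus a further 24 h. Then 0.2 mg/mL p-iodonitrotetrazolium violet was added and colour read after 24 h. MIC was the lowest concentration showing no growth. Acetone and amphotericin B (starting 0.01 mg/mL) served as controls. At least triplicate, on consecutive days.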

The test system of test [6] is Cryptococcus neoformans. Put plainly: Antimicrobial activity against Cryptococcus neoformans ATCC 90112 after 24 hrs. The test is classed as functional. The note with it: ATCC 90112, 24 h. The essentials: as §2
Test [7] concerns Staphylococcus aureus. Kind of test: Antimicrobial activity against Staphylococcus aureus ATCC 6538 at 1250 ug/mL after 6 hrs. It is filed as functional, organism-based.
Test [8] relates to Escherichia coli. Put plainly: Antimicrobial activity against Escherichia coli ATCC 8739 at 1250 ug/mL after 6 hrs. It is filed as functional, organism-based.
The test system of test [9] is Cryptococcus neoformans. Put plainly: Antimicrobial activity against Cryptococcus neoformans ATCC 90112 at 1250 ug/mL after 24 hrs. It is filed as functional, organism-based.

Converted amounts (≈) assume the structure as drawn. The source made the active and inactive calls.

The term MIC denotes the smallest concentration in the dilution series that meets the test's criterion for growth inhibition. Low readings indicate inhibition by little substance, high ones a need for much substance. For `COc1cc(-c2c[nH]c3ccccc23)c(OC)cc1Br`, the minimal inhibitory concentration (MIC) in test [1] was 156 µg/mL (≈ 470 µM); in test [2], 235 µg/mL (≈ 707 µM); in test [3], 469 µg/mL (≈ 1410 µM); in test [4] it was 313 µg/mL (≈ 942 µM); in [5], 156 µg/mL (≈ 470 µM); in test [6] it was 261 µg/mL (≈ 786 µM).
For the molecule `COc1ccc(-c2c[nH]c3ccc(OC)cc23)cc1`, the MIC in test [1] stood at 313 µg/mL (≈ 1240 µM); in test [2] it was 156 µg/mL (≈ 616 µM); in test [3] it was 521 µg/mL (≈ 2060 µM); in test [4], 261 µg/mL (≈ 1030 µM); in [5] it was 156 µg/mL (≈ 616 µM); in test [6] it was 29.3 µg/mL (≈ 116 µM).
Turning to `COc1cc(-c2c[nH]c3ccccc23)cc(OC)c1OC`, the MIC in test [2] was determined as 235 µg/mL (≈ 829 µM); in [3], 313 µg/mL (≈ 1100 µM); in test [4], 313 µg/mL (≈ 1100 µM); in test [5], 313 µg/mL (≈ 1100 µM); in [6] it was 29.3 µg/mL (≈ 103 µM). In addition, the outcome in test [7] was inactive.
Turning to `COc1cc(-c2cc3ccccc3[nH]2)cc(OC)c1OC`, the minimum inhibitory concentration (MIC) in test [1] came out at 469 µg/mL (≈ 1660 µM); in test [2], 20 µg/mL (≈ 70.6 µM); in test [3], 313 µg/mL (≈ 1100 µM); in [4] it was 391 µg/mL (≈ 1380 µM); in test [5], 117 µg/mL (≈ 413 µM); in test [6], 313 µg/mL (≈ 1100 µM).
Consider `COc1ccc2[nH]c(-c3ccccc3C)cc2c1`, for which the MIC in [1] amounted to 235 µg/mL (≈ 990 µM); in test [2] it was 156 µg/mL (≈ 657 µM); in test [3], 468 µg/mL (≈ 1970 µM); in test [4], 313 µg/mL (≈ 1320 µM); in test [5], 313 µg/mL (≈ 1320 µM).
As to `c1ccc(-c2cc3ccccc3[nH]2)cc1` [2-PHENYL-1H-INDOLE], the MIC turned out to be 469 µg/mL (≈ 2430 µM) in test [1]; 625 µg/mL (≈ 3230 µM) in [2]; 1250 µg/mL (≈ 6470 µM) in test [3]; 313 µg/mL (≈ 1620 µM) in test [4]; 156 µg/mL (≈ 807 µM) in test [5]; 625 µg/mL (≈ 3230 µM) in [6].
With `COc1ccc2[nH]cc(-c3ccccc3C=O)c2c1`, the MIC in test [1] is 156 µg/mL (≈ 621 µM); in test [2], 78 µg/mL (≈ 310 µM); in test [3] it was 235 µg/mL (≈ 935 µM); in test [4], 313 µg/mL (≈ 1250 µM); in [5] it was 156 µg/mL (≈ 621 µM); in test [6], 313 µg/mL (≈ 1250 µM).
Consider `COc1ccc2[nH]c(-c3ccccc3)cc2c1`, for which the minimum inhibitory concentration (MIC) in test [1] worked out at 156 µg/mL (≈ 699 µM); in [2], 3.9 µg/mL (≈ 17.5 µM); in test [4] it was 469 µg/mL (≈ 2100 µM); in test [5], 469 µg/mL (≈ 2100 µM). Further, the outcome in [8] and in [9] was inactive.
For the molecule `COc1ccc(-c2cc3ccccc3[nH]2)cc1`, the MIC in test [1] was 635 µg/mL (≈ 2840 µM); in test [2], 156 µg/mL (≈ 699 µM); in [3] it was 625 µg/mL (≈ 2800 µM); in [4], 313 µg/mL (≈ 1400 µM); in test [5], 156 µg/mL (≈ 699 µM); in [6] it was 58.5 µg/mL (≈ 262 µM).
Turning to `c1ccc2[nH]c(-c3cccc4ccccc34)cc2c1`, the MIC in [1] came to 625 µg/mL (≈ 2570 µM); in test [2], 625 µg/mL (≈ 2570 µM); in [3], 938 µg/mL (≈ 3860 µM); in [4] it was 313 µg/mL (≈ 1290 µM); in test [5], 156 µg/mL (≈ 641 µM); in test [6], 625 µg/mL (≈ 2570 µM).
`COc1ccc2[nH]cc(-c3ccccc3C)c2c1`: the MIC in [1] was determined as 29.3 µg/mL (≈ 123 µM); in [2], 19.5 µg/mL (≈ 82.2 µM); in test [3] it was 313 µg/mL (≈ 1320 µM); in [4] it was 313 µg/mL (≈ 1320 µM); in [5], 117 µg/mL (≈ 493 µM); in [6] it was 625 µg/mL (≈ 2630 µM).
In the case of `COc1ccc(-c2c[nH]c3ccccc23)cc1`, the MIC is 469 µg/mL (≈ 2100 µM) in [1]; 625 µg/mL (≈ 2800 µM) in test [2]; 208 µg/mL (≈ 932 µM) in test [4]; 156 µg/mL (≈ 699 µM) in [5]; 78 µg/mL (≈ 349 µM) in test [6]. Also, the result in test [8] was inactive.
Regarding `c1ccc(-c2c[nH]c3ccccc23)cc1` [3-PHENYLINDOLE], the MIC was found to be 39 µg/mL (≈ 202 µM) in test [1]; 19.5 µg/mL (≈ 101 µM) in [2]; 156 µg/mL (≈ 807 µM) in test [3]; 469 µg/mL (≈ 2430 µM) in [4]; 19.5 µg/mL (≈ 101 µM) in test [5]; 65.1 µg/mL (≈ 337 µM) in [6].
Regarding `COc1ccc2[nH]cc(-c3cc(OC)c(OC)c(OC)c3)c2c1`, the MIC in [1] came to 313 µg/mL (≈ 999 µM); in [2], 156 µg/mL (≈ 498 µM); in test [3], 313 µg/mL (≈ 999 µM); in test [4] it was 313 µg/mL (≈ 999 µM); in test [5], 313 µg/mL (≈ 999 µM); in test [6], 29.3 µg/mL (≈ 93.5 µM).
On to `COc1ccc(-c2cc3cc(OC)ccc3[nH]2)cc1`, for which the MIC was determined as 625 µg/mL (≈ 2470 µM) in [1], 313 µg/mL (≈ 1240 µM) in test [2], 313 µg/mL (≈ 1240 µM) in test [4] and 235 µg/mL (≈ 928 µM) in [5]. The result in [8] was inactive.
As for `COc1ccc2[nH]cc(-c3ccccc3)c2c1`, the MIC in test [1] worked out at 39.1 µg/mL (≈ 175 µM); in test [2], 15.6 µg/mL (≈ 69.9 µM); in test [3] it was 625 µg/mL (≈ 2800 µM); in test [4], 313 µg/mL (≈ 1400 µM); in [5] it was 78 µg/mL (≈ 349 µM); in test [6], 235 µg/mL (≈ 1050 µM).
For the molecule `COc1ccc2[nH]cc(-c3ccccc3C(C)=O)c2c1`, the minimal inhibitory concentration (MIC) in test [1] was 625 µg/mL (≈ 2360 µM); in test [2], 156 µg/mL (≈ 588 µM); in test [3], 313 µg/mL (≈ 1180 µM); in [4], 313 µg/mL (≈ 1180 µM); in test [5], 235 µg/mL (≈ 886 µM); in test [6], 39 µg/mL (≈ 147 µM).
In the case of `COc1ccc2[nH]c(-c3cc(OC)c(OC)c(OC)c3)cc2c1`, the MIC was determined as 313 µg/mL (≈ 999 µM) in test [1]; 156 µg/mL (≈ 498 µM) in test [2]; 625 µg/mL (≈ 1990 µM) in [3]; 313 µg/mL (≈ 999 µM) in [4]; 156 µg/mL (≈ 498 µM) in test [5]; 32.5 µg/mL (≈ 104 µM) in [6].

The record behind these values is ChEMBL document CHEMBL1155357, “The synthesis of 2- and 3-aryl indoles and 1,3,4,5-tetrahydropyrano[4,3-b]indoles and their antibacterial and antifungal activity” (2009).
